High-throughput results deposited in PubChem BioAssay by several laboratories.
AI-2 QS mod: Vibrio harveyi AI-2 quorum sensing modulation; activity change, % at 7.5 µM; 300,000 compounds, 0.4% hits; Vibrio harveyi JMH597 AI-2 luminescence/OD600 ratio, 9 h; active compounds read low; strain lacks LuxN and CqsS sensors; 0 = neutral-control median; AID 2094; in the data active = activity change below about -75%, passing the limit was not always enough;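 note: luminescence divided by OD600 gain over 9 h not by final OD600 alone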
HIF activator: HIF pathway transcriptional activation. 300,000 compounds, 0.32% hits. U2OS HRE-luciferase reporter, luminescence; normalized: DMSO 0%, desferrioxamine 100%. activation, % at 7.5 µM (by protocol);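 active = mean activation of at least 10% of the iron chelator positive control signal, with at least half of replicates also reaching 10%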
T cruzi inh: blocks replication of Trypanosoma cruzi. inhibition, % (test concentration not listed). 300,000 compounds, 1.4% hits. T. cruzi beta-gal in NIH3T3, luminescence, 90 h. AID 1885;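 active = mean inhibition across valid replicates above about 55%, limit read from the data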;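 note: signal also drops with host cell toxicity which is not excluded here; higher percent means less beta-gal luminescence so fewer parasites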
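Test system: β-gal T. cruzi (Tulahuen C4) inside NIH/3T3 cells / Quantity: 5,000 cells/well / Measured by: luminescence from GalScreen with 0.05% NP40, read after 60 min / Medium: DMEM plus 2% FBS / Measure: parasite load inhibition, % / Reagent: Tulahuen C4 trypomastigotes, 5000/well / Schedule: co-culture of at least 90 h after 3 h attachment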
CendR NRP1 mod: modulators of CendR peptide binding to human neuropilin-1 | FAM-RPARPAR peptide binding to NRP-1, fluorescence polarization | AID 602438 | O14786 | 360,000 compounds, 0.85% hits | inhibition, % at 25 µM;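 active = inhibition or corrected inhibition above about 18%, plus a signal ratio from 0.5 to 1.5, limit read from the data, passing the limit was not always enough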
Target sequence (O14786 whole entry, looked up): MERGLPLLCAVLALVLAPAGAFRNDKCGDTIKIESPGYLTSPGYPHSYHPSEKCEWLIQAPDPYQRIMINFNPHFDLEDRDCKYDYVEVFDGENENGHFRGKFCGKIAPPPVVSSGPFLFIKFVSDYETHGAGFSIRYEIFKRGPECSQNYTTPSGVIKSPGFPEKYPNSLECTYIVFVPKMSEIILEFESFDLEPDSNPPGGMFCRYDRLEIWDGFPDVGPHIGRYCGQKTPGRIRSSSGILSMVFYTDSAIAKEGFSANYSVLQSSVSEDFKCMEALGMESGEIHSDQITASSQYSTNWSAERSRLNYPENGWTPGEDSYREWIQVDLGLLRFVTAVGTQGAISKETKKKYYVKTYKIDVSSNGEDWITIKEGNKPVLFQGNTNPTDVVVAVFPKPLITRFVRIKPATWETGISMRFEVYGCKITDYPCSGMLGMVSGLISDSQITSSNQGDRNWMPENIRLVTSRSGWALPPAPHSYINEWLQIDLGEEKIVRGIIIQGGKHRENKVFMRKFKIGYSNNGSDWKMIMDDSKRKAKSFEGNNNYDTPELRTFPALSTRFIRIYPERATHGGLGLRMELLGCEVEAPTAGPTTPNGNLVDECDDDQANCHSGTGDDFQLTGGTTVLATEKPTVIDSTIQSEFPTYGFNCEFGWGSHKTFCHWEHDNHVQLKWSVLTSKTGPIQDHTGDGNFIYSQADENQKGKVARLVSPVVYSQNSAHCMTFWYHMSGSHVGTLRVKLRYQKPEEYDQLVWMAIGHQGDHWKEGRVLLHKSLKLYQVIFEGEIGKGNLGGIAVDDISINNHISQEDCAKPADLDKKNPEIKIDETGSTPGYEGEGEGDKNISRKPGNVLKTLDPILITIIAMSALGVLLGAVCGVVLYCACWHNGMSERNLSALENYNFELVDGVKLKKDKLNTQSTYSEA
CR mimetic SO: lowers age-related superoxide in aged yeast cells. S. cerevisiae aged cells, superoxide DHE fluorescence; active compounds read low. superoxide response (% of plate mean), % at 10 µM. 330,000 compounds, 0.18% hits;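 active = superoxide response under a set limit, about three screen SD below normal, cut at about 65% in these data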;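 note: yeast aged for seven days with compound at 30 °C before DHE staining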
V-ATPase pHluor: yeast V-ATPase proton transport regulation by pHLuorin | S. cerevisiae, pHLuorin cytosolic pH fluorescence | response, % at 10 µM | 350,000 compounds, 0.37% hits; in the data active = response mostly above about 7.3%, no sharp cut-off; inactive = mostly below about 5.4%; note: actives read high
Of the large screens only hits and unclear results are named; the others gave an inactive call. Shown are actives, neighbours in structure and some others; about 3% of the full set was active somewhere.

CCCc1cc(C(=O)Nc2cccc(Cl)c2)no1	none
CCOc1ccccc1NC(=O)c1cccc(S(=O)(=O)N(Cc2ccccc2)c2ccccc2OC)c1	CendR NRP1 mod 30
CS(=O)(=O)c1ccc(S(=O)CC(=O)OCc2ccccc2)c([N+](=O)[O-])c1 (centres undefined)	T cruzi inh 56.1 (no result: CR mimetic SO)
COCc1cccc(-c2csc(C(C)(O)c3ccccc3)n2)c1 (centres undefined)	CendR NRP1 mod 41 (no result: AI-2 QS mod, HIF activator, T cruzi inh, CR mimetic SO, V-ATPase pHluor)
CCC(C)NC(=O)CNC(=S)N(CCCN1CCOCC1)Cc1cccs1 (centres undefined)	none
CC1CCc2nc3ccccc3c(C(=O)OCC(=O)NC3CCS(=O)(=O)C3)c2C1 (centres undefined)	none
CCCN(C(=O)Cn1c(C(F)(F)F)nc2ccccc21)C1CCS(=O)(=O)C1 (centres undefined)	CendR NRP1 mod 44.7
Cc1cc(OC(=O)c2ccccc2Cl)cc(=O)n1C	none
Cc1ccc(CN(C(=O)Cc2cccs2)C(C(=O)NC2CCCC2)c2ccncc2)cc1 (centres undefined)	T cruzi inh 59
CCOC(=O)[C@@H]1[C@H]2COc3ccccc3[C@@H]2N2C(=O)N(c3ccc(Cl)cc3)C(=O)[C@]12C	CendR NRP1 mod 30
O=C(CCCCC(=O)NCc1cccs1)NCc1cccs1	none
CCN(CC)CCNc1cc(C)nc2c1C(=O)C(=O)C=C2N1CCCCC1	HIF activator 42, T cruzi inh 60
CCOc1ccc(N2C(=O)CC(SCCN)C2=O)cc1 (centres undefined)	none
CC(NS(=O)(=O)c1cn(C)c(=O)n(C)c1=O)c1ccccc1 (centres undefined)	CendR NRP1 mod 26.3
CCN(CC)C(=O)CSc1nnc2nnc3cc(C)ccc3n12	none
CC1=C2C3OC(=O)C(C)C3CCC2(C)C=C(Br)C1=O (centres undefined)	none (no result: AI-2 QS mod, HIF activator, T cruzi inh, CR mimetic SO)
CCCC(NC(=O)COc1cc2c(c3oc(=O)c(C)c(C)c13)CCC(C)(C)O2)C(=O)O (centres undefined)	none
O=C(CCc1ccccc1)Nc1ccncc1	none
Nc1c(C(=O)O)ccc2c1C(=O)c1ccccc1C2=O	none
CC(=O)N1CCC(=NNC(=O)c2cc3ccccc3cc2O)CC1	HIF activator 45
COc1ccccc1CN1C(=O)CCC1(C)C(=O)NCc1cccnc1 (centres undefined)	none
CCCC(=O)NC(c1ccc(N(C)C)cc1)c1ccc2cccnc2c1O (centres undefined)	AI-2 QS mod -90, HIF activator 48, T cruzi inh 59
NS(=O)(=O)c1ccc(CCNC(=O)CC(c2ccccc2)c2ccccc2)cc1	none
COc1cc(OC)cc(C(=O)NC(=S)Nc2ccc(N3CCCC3)cc2)c1	none
CC(=O)NCCC(=O)N1CCc2c([nH]c3ccccc23)C1c1cccc(C)c1 (centres undefined)	none
O=[N+]([O-])c1cc(Cl)c2cccnc2c1O	AI-2 QS mod inconclusive
CCC(Sc1nc2ccncc2[nH]1)C(=O)Nc1ccc(C)c(Cl)c1 (centres undefined)	T cruzi inh 61.9
O=c1c2ccccc2nc(/C=C/c2ccc([N+](=O)[O-])o2)n1CCCO	AI-2 QS mod -84.2, T cruzi inh 62.1
CCn1nnc(NC(=O)Cc2ccc(Cl)cc2)n1	none
CCOC(=O)CCCNC(=O)CN1CCC(c2nc3ccccc3s2)CC1	none
O=C(NCc1ccccc1Cl)c1cc2c(s1)CS(=O)(=O)C2	none
COc1ccc(CCN2C(=O)C3C4CC(C5C(C(=O)NN)=NOC45)C3C2=O)cc1OC (centres undefined)	none
CC(=O)c1ccc(N2CCC(c3cc(-c4ccc(Cl)cc4Cl)n[nH]3)CC2)c([N+](=O)[O-])c1	T cruzi inh 62
Clc1nc2c(-c3ccccc3)nnn2c2ccccc12	T cruzi inh 64
CC1=CC(C)C2(CO)COC(c3cccnc3)C1C2C (centres undefined)	CendR NRP1 mod 27.3
CCOc1ccc(C2C(C(=O)OC)=C(C)N=C3SCCC(=O)N32)cc1OCC (centres undefined)	none
Cc1ccc2c(CN3CCN(CCO)CC3)cc(=O)oc2c1C	T cruzi inh 55
CCCN1C(=O)/C(=C/c2ccc(C)s2)SC1=Nc1ccc(OC)cc1	none
COc1ccc(CCN(C)C(=O)c2cc(-c3ccccc3)nc3ccccc23)cc1OC	none
Cc1c(C(=O)Nc2ccc(S(=O)(=O)N(C)C3CCN(C)CC3)cc2)oc2c(Cl)cccc12	T cruzi inh 59
O=C(Nc1cccc2c1CCCC2)c1cc(C2CCCCN2C(=O)CCCc2ccccc2)on1 (centres undefined)	CendR NRP1 mod 52 (no result: AI-2 QS mod, HIF activator, T cruzi inh, CR mimetic SO, V-ATPase pHluor)
O=P(CCCCCCCCCP(=O)(c1ccccc1)c1ccccc1)(c1ccccc1)c1ccccc1	T cruzi inh 61
CCn1cc(C(=O)NCc2ccccc2OC)c(=O)c2ccc(C)nc21	none (no result: CendR NRP1 mod, V-ATPase pHluor)
Cc1ccc(S(=O)(=O)NCC(=O)N(c2ccccc2)C(C(=O)NCc2ccccc2)c2ccco2)cc1 (centres undefined)	CendR NRP1 mod 28.8
FC(F)(F)C1CC(c2cccs2)Nc2ncnn21 (centres undefined)	CendR NRP1 mod 30
CCOC(=O)C1=C(C)N=c2s/c(=C\c3ccc(OCC(=O)O)cc3)c(=O)n2C1c1ccc(OC(C)C)cc1 (centres undefined)	none
CCCC(=O)Nc1c2c(nn1-c1ccc(C)cc1)CS(=O)(=O)C2	none
Cc1cccc(-n2c(CCn3nc(C)c([N+](=O)[O-])c3C)n[nH]c2=S)c1	none
O=C(Cc1cccc(C(F)(F)F)c1)Nc1ccccc1N1CCCC1	none
COc1ccc(-c2nc(CN3CCN(Cc4cccc(Cl)c4)CC3)c(C)o2)cc1	T cruzi inh 56
CN(C)CCNC(=O)C1CC(=O)N(c2ccc(F)c(Cl)c2)C1 (centres undefined)	none
CCCN(C(=O)CSc1ccccc1C(=O)O)C1CCS(=O)(=O)C1 (centres undefined)	V-ATPase pHluor 14.6 (no result: AI-2 QS mod, HIF activator, T cruzi inh)
O=S1(=O)CCOCCCN1Cc1cccc(C(F)(F)F)c1	none
COc1ccc(CNS(=O)(=O)c2ccc(OC)cc2)cc1	none
C/C(=N\NC(=O)c1cc2ccccc2cc1O)c1cccs1	T cruzi inh 55
COc1ccc(N2CCN(Cc3cc4c(cc3Br)OCCO4)CC2)cc1	none
CC(C)(CC(=O)O)CC(=O)NCc1c(Cl)cccc1Oc1ccccc1	none
ClCC1CN(Cc2ccccc2Cl)CCO1 (centres undefined)	none
C=CCNC(=O)C1CCC(C(=O)NCC=C)CC1 (centres undefined)	none
O=C1c2ccccc2C(=O)c2c1cccc2N1CCCC1	none
CC1=C(C(=O)OCCc2ccccc2)C(c2ccsc2)NC(=O)N1C (centres undefined)	V-ATPase pHluor 23
